Assay results: ChEMBL document CHEMBL1124475, “The thieno[3,2-c]pyridine and furo[3,2-c]pyridine rings: new pharmacophores with potential antipsychotic activity” (J Med Chem, 1989)
The source made the active and inactive calls. The calls are words filed in the database; no cut-off is given here.

How the values were obtained:
[1] = target: Serotonin 1 (5-HT1) receptor (Rattus norvegicus, UniProt P28564+P30940+P19327+P28565); test: Ability to bind at 5-hydroxytryptamine 1 receptor of rat hippocampus by displacing [3H]5-HT; format: tissue-based
How it was run: (§1)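 Rat receptor radioligand displacement, five test-ligand concentrations used to calculate IC50, each assay in duplicate. Some compounds determined four times (in duplicate), with mean IC50 reported.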

[2] = target: T1, Adrenergic receptor alpha-1 (Rattus norvegicus, UniProt P15823+P23944+P43140); test: Ability to bind at alpha-1 adrenergic receptor by displacing [3H]WB-4101; format: protein assay; how it was run: as §1
T1 sequence (P15823 whole entry): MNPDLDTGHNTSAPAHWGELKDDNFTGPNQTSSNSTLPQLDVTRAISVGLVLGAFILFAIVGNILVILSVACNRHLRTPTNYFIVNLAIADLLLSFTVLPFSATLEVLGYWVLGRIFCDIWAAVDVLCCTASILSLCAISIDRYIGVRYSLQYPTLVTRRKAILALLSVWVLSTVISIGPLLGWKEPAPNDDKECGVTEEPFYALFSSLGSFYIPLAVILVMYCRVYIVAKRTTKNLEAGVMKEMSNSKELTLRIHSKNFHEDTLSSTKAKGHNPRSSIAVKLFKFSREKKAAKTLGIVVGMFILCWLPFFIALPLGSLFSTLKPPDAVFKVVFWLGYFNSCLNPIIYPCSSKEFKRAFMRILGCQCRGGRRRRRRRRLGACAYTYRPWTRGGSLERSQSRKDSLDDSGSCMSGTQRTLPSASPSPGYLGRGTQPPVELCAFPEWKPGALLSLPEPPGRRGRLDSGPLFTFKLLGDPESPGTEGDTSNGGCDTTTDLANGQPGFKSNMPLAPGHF
T1 sequence (P23944 whole entry): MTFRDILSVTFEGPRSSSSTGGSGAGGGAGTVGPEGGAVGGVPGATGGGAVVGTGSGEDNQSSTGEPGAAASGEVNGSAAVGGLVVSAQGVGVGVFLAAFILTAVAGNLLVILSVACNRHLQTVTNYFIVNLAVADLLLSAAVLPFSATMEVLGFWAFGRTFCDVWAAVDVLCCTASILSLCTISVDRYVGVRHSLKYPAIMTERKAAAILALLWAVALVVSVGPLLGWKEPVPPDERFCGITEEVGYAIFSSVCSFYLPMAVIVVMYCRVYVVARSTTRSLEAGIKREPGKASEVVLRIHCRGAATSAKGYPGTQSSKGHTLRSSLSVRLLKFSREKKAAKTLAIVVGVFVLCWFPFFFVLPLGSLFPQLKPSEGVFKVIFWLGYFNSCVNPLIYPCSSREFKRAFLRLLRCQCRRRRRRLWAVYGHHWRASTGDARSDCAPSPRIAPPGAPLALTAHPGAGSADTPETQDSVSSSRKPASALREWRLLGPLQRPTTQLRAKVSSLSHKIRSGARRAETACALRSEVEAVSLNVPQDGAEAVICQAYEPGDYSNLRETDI
T1 sequence (P43140 whole entry): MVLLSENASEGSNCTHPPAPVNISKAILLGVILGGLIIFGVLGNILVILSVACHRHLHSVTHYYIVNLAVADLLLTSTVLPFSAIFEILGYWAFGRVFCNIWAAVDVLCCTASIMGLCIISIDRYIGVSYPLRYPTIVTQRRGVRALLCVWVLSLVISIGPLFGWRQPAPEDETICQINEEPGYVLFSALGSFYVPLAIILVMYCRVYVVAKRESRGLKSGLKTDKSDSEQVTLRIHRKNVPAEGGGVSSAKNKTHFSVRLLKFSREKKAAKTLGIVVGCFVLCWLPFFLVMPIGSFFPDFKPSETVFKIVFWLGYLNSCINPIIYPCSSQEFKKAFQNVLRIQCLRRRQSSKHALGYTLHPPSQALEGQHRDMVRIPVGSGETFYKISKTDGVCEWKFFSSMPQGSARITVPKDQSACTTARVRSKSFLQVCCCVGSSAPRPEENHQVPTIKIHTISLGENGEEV

D(2) dopamine receptor = D(2) dopamine receptor (Rattus norvegicus, UniProt P61169); test: Ability to bind at Dopamine receptor D2 of rat corpus striatum by displacing [3H]spiperone; how it was run: as §1
Rattus norvegicus [3] = test: Spontaneous discharge activity of individual dopaminergic neurons in the ventral tegmentum neurons (A10 DA cells) when administered subcutaneously at a dose of 5.0 mg/kg/day in anesthetized male Sprague-Dawley rats; No effect at a dose of 0.1-6.3 mg/kg; format: functional, organism-based; details: A10DA
Rattus norvegicus [4] = test: Spontaneous discharge activity of individual noradrenergic neurons in the locus coeruleus (LC) when administered intravenously in anesthetized male Sprague-Dawley rats; (excitatory); format: functional; details: iv
Rattus norvegicus [5] = test: Blockade of apomorphine-induced stereotypy in rats when administered perorally; format: functional; details: po
Rattus norvegicus [6] = test: Induction of catalepsy in rats when administered perorally and maximum dose examined was 4 times the ED50 value established in CAR; Inactive; format: functional, organism-based
Rattus norvegicus [7] = test: Spontaneous discharge activity of individual dopaminergic neurons in substantia nigra (A9DA cells) when administered subcutaneously at dose of 5.0 mg/kg/day in anesthetized male Sprague-Dawley rats; small increase in the number of DA cells per track; format: functional, organism-based
Rattus norvegicus [8] = test: Spontaneous discharge activity of individual dopaminergic neurons in the substantia nigra (A9 DA cells) when administered intravenously at a dose of 0.1-6.3 mg/kg in anesthetized male Sprague-Dawley rats; No effect at a dose of 0.1-6.3 mg/kg; format: functional, organism-based; details: A9DA
Rattus norvegicus [9] = test: Spontaneous discharge activity of individual dopaminergic neurons in the ventral tegmentum neurons (A10 DA cells) when administered intravenously at a dose of 0.1-6.3 mg/kg in anesthetized male Sprague-Dawley rats; No effect at a dose of 0.1-6.3 m g/kg; format: functional, organism-based; details: A10DA
Rattus norvegicus [10] = test: Reversal of trifluoperazine-induced catalepsy in rats when administered perorally; format: functional; details: po
Rattus norvegicus [11] = test: Spontaneous discharge activity of individual serotonergic neurons in the dorsal raphe (DR) nucleus when administered intravenously in anesthetized male Sprague-Dawley rats; (Inhibitory); format: functional; details: iv
Rattus norvegicus [12] = test: Conditioned avoidance response (CAR) when administered perorally; format: functional; details: po
Rattus norvegicus [13] = test: Blockade of Sidman-avoidance activity in rats when administered perorally; format: functional; details: po
How it was run: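 Rats trained in once-daily Sidman sessions until stable; non-learners after 3 days replaced. Twelve rats dosed 30 min before session. Each rat compared with mean of its previous three drug-free days by paired t test. Testing continued to minimally effective dose; maximum usually 100 mg/kg. MED is mean over 12 animals.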

[14] = target: Serotonin 2 (5-HT2) receptor (Rattus norvegicus, UniProt P30994+P08909+P14842); test: Ability to bind at serotonin 5-hydroxytryptamine 2 receptors of rat cortex by displacing [3H]spiperone

D(2) dopamine receptor, sequence (P61169 whole entry): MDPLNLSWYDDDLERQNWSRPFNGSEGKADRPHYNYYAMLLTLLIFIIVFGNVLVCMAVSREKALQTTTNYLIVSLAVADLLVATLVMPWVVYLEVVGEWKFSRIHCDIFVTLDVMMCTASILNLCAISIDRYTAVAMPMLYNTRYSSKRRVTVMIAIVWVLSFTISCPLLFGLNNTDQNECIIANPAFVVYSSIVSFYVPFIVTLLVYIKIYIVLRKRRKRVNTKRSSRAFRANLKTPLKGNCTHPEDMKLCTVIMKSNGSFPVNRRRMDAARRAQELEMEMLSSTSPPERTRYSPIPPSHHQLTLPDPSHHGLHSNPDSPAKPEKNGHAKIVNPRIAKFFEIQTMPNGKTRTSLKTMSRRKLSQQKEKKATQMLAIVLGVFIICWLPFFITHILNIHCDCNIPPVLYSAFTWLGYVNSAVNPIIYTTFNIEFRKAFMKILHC

IC50 [1]: 33.5 nM
IC50 [2]: 40.9 nM
IC50 (D(2) dopamine receptor): > 1000 nM
IC50 [14]: 55.2 nM
Compound: O=C1COCC(=O)N1CCCCN1CCN(c2nccc3occc23)CC1
ED25 (Rattus norvegicus [3]): inactive
ED25 (Rattus norvegicus [4]): 0.017 mg/kg
ED50 (Rattus norvegicus [5]): 34 mg/kg
ED50 (Rattus norvegicus [6]): inactive
ED25 (Rattus norvegicus [7]): inactive
ED25 (Rattus norvegicus [8]): inactive
ED25 (Rattus norvegicus [9]): inactive
ED50 (Rattus norvegicus [10]): 2.2 mg/kg
ED50 (Rattus norvegicus [11]): 0.01 mg/kg
ED50 (Rattus norvegicus [12]): 11.2 mg/kg
MED (Rattus norvegicus [13]): 25 mg/kg
